Experimental data from different studies.
Compare with care: the assays were run in different laboratories.
Read-out: cell growth or viability

For `Clc1ccc2c(c1)N=C(N1CCNCC1)c1ccccc1N2`, the IC50 was greater than 20 µM (CAL-27; 72 h).
With `O=C(O)c1cc(/N=N/c2ccc(S(=O)(=O)Nc3ccccn3)cc2)ccc1O` the IC50 was greater than 30 µM (VCaP; CCK-8; 72 h).
`O=C(C=C[c-]1cccc1)c1ccc[nH]1.[Fe+2].c1cc[cH-]c1` gave an IC50 of 76.5 µM (4T1; MTT; 72 h).
With `Cc1cc(NC(=O)c2cccc3cc(-c4cccc5[nH]nc(N)c45)ccc23)ccc1F` the IC50 was greater than 20 µM (GL261; CCK-8; 72 h).
`CCN(CC)CCOC(=O)C1(c2ccc([N+](=O)[O-])cc2)CCCC1` has an IC50 of greater than 20 µM (CAL-27; 72 h).
With `O=C(c1cc(Cl)c(Cl)[nH]1)c1c(O)ccc(Cc2ccc(O)c(C(=O)c3cc(Cl)c(Cl)[nH]3)c2O)c1O` the IC50 was 25 µg/mL (MDCK; MTT; 72 h).
`COc1nc(SC)nc(OC)c1C(=O)/C=C/[c-]1cccc1.[Fe+2].c1cc[cH-]c1` has an IC50 of 214 µM (4T1; MTT; 72 h).
`CCOc1cccc(-c2cnc3c(n2)CCCC3)c1` gave an IC50 of 30.9 µM (MCF-10A; 48 h).
`Cc1ccc(C(=O)Nc2ccc(Oc3cc4cnn(C)c4cc3-c3cn[nH]c3)c(F)c2)c(=O)n1-c1ccc(F)cc1` gave an IC50 of 0.076 µM (NCI-H1993; ATP luminescence).
`COc1ccc(CCN(C)CCc2ccc(OC)c(OC)c2)cc1OC` gave an IC50 of greater than 20 µM (CAL-27; 72 h).
For `O=C(NC(=S)NCCCNC(=S)NC(=O)c1ccc2ccccc2c1)c1ccc2ccccc2c1`, the IC50 was 90.2 µM (MCF-10A; 48 h).
For `O=C1Nc2ccc(Cl)cc2[C@@](C#CC2CC2)(C(F)(F)F)O1`, the IC50 was greater than 20 µM (CAL-27; 72 h).
The IC50 of `COc1cccc2c1C(=O)c1c(O)c3c(c(O)c1C2=O)C[C@@](O)(C(=O)CO)C[C@@H]3O[C@H]1C[C@H](N)[C@H](O)[C@H](C)O1` is reported as 1.2 µM (MCF-10A; 48 h).
The IC50 of `COc1cc2nc(N3CCN(C(=O)c4ccco4)[C@H]4CCCC[C@H]43)nc(N)c2cc1OC` (racemic) is reported as 13.3 µM (CAL-27; 72 h).
With `Cc1cn([C@H]2C[C@H](N=[N+]=[N-])[C@@H](CO)O2)c(=O)[nH]c1=O` the IC50 was greater than 30 µM (VCaP; CCK-8; 72 h).
For `CC(C)C(=O)SCCCCCCC(=O)Nc1nc(-c2ccccc2)cs1`, the IC50 was 1.15 µM (CAL-27; 72 h).
For `CCCCOc1ccc(-c2cnc3c(n2)CCCC3)cc1`, the IC50 was 25 to 50 µM (MCF-10A; 48 h).
For `CN(C)CC[C@@H](c1ccc(Cl)cc1)c1ccccn1`, the IC50 was greater than 20 µM (CAL-27; 72 h).
`O=C(c1cc(Cl)c(Cl)[nH]1)c1c(O)ccc(Cc2cc(C(c3csc(-c4ccccc4O)n3)c3ccc(O)c(C(=O)c4cc(Cl)c(Cl)[nH]4)c3O)c(O)c(C(=O)c3cc(Cl)c(Cl)[nH]3)c2O)c1O` (stereo not drawn) gave an IC50 of 28 µg/mL (MDCK; MTT; 72 h).
`CC(C)c1cccc(C(C)C)c1N1CCN(c2c(C(C)C)cccc2C(C)C)C1=[Se]` gave an IC50 of 15.8 µM (HCT-15; MTT; 72 h).
With `CCCCc1cccc(-c2cnc3c(n2)CCCC3)c1` the IC50 was greater than 50 µM (MCF-10A; 48 h).
For `O=C1CCCCC1C1C2C=CC=CC1C(C1CC1)=C2` (stereo not drawn), the IC50 was 0.017 µM (K562; flow cytometry).
With `CC(C)Oc1cccc(-c2cnc3c(n2)CCCC3)c1` the IC50 was 25 to 50 µM (MCF-10A; 48 h).
`CC1(C)S[C@@H]2[C@H](NC(=O)[C@H](N)c3ccc(O)cc3)C(=O)N2[C@H]1C(=O)O` has an IC50 of greater than 30 µM (VCaP; CCK-8; 72 h).
The IC50 of `CCOc1ccc(-c2cnc3c(n2)CCCC3)cc1` is reported as greater than 50 µM (MCF-10A; 48 h).
`COc1cc(Nc2nccc(-c3cnn4nc(OC)ccc34)n2)cc(C(F)(F)F)c1` has an IC50 of 0.41 µM (OVK18; ATP luminescence).
`COc1cc(-c2ncn(/C=C\C(=O)OC(C)C)n2)cc(C(F)(F)F)c1` has an IC50 of 0.063 µM (F-36P; 72 h).
`CCCCc1ccc2[nH]c(NC(=O)OC)nc2c1` gave an IC50 of 0.284 µM (GTL 16; CCK-8; 72 h).
`CC(C)C[C@H](NC(=O)[C@H](Cc1ccccc1)NC(=O)c1cnccn1)B(O)O` has an IC50 of 0.011 µM (SCLC-21H; ATP luminescence).
`CNC(=O)c1ccc(N2C(=S)N(c3cnc(C#N)c(C(F)(F)F)c3)C(=O)C23CCC3)cc1F` has an IC50 of 0.39 µM (VCaP; ATP luminescence; 6 days).
